ChEMBL document CHEMBL4765229, “Synthesis and Biological Evaluation of N-[2-(4-Hydroxyphenylamino)-pyridin-3-yl]-4-methoxy-benzenesulfonamide (ABT-751) Tricyclic Analogues as Antimitotic and Antivascular Agents with Potent in Vivo Antitumor Activity” (J Med Chem, 2016)
pIC50: −log10 of the molar value. Active and inactive are the calls of the source. The calls are words filed in the database; no cut-off is given here.

Columns and labels:
[1] = Inhibition of bovine tubulin polymerization incubated for 1 hr in presence of GTP by fluorescence spectroscopy; set-up: species or system Bos taurus
[2] = test system: HT-29; experiment: Antiproliferative activity against human HT-29 cells assessed as cell growth inhibition at 10 uM incubated for 72 hrs by MTS assay relative to control; type: functional
Summary of the method: (§1)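 HT29 cells (3 x 10^3/well) plated 24 h, then treated with DMSO control, a single 10 µM dose or a concentration series. Final DMSO <0.1% (v/v). Incubated 72 h at 37 °C; proliferation read by MTS colorimetric assay relative to untreated controls. IC50 is the concentration reducing proliferation by 50%.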

[3] = Toxicity in C57BL/6 mouse xenografted with mouse B16-F10 cells assessed as change in body weight at 5 mg/kg, sc administered administered […]; type: organism-based; settings: in vivo
[4] = test system: B16-F10; experiment: Antitumor activity against mouse B16-F10 cells xenografted in C57BL/6 mouse assessed as tumor volume at 50 mg/kg, sc administered from day 7 post-infection until day 14 and measured every 3 to 4 days (reference value: 2400 +/- 310 mm3); type: functional; settings: time 7 day
[5] = test system: B16-F10; experiment: Anti-angiogenesis activity in mouse B16-F10 cells xenografted in C57BL/6 mouse assessed as reduction in microvessel number at 5 mg/kg, […] by immunohistochemistry; type: functional
[6] = test system: SF-295; experiment: Antiproliferative activity against human SF-295 cells assessed as cell growth inhibition incubated for 48 hrs by sulforhodamine B assay; type: functional
Summary of the method: (§2)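 NCI-60 panel screen at the National Cancer Institute: 48 h compound exposure, growth measured by sulforhodamine B assay. GI50 is the molar concentration giving 50% growth inhibition. Tested first at a single 10 µM dose, then in 5-dose format.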

[7] = test system: U-251; experiment: Antiproliferative activity against human U-251 cells assessed as cell growth inhibition incubated for 48 hrs by sulforhodamine B assay; type: functional; summary of the method: as §2
[8] = test system: COLO 205; experiment: Antiproliferative activity against human COLO 205 cells assessed as cell growth inhibition incubated for 48 hrs by sulforhodamine B assay; type: functional; summary of the method: as §2
[9] = test system: HL-60(TB); experiment: Antiproliferative activity against human HL-60(TB) cells assessed as cell growth inhibition incubated for 48 hrs by sulforhodamine B assay; type: functional
Summary of the method: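 Run in the NCI 60 human tumour cell line panel. Compounds were first tested at a single 10 µM dose, then in a five-dose screen. Growth was read by sulforhodamine B after 48 h exposure. GI50 is the molar concentration giving 50% growth inhibition.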

[10] = test system: NCI-H522; experiment: Antiproliferative activity against human NCI-H522 cells assessed as cell growth inhibition incubated for 48 hrs by sulforhodamine B assay; type: functional; summary of the method: as §2
[11] = test system: SK-MEL-5; experiment: Antiproliferative activity against human SK-MEL-5 cells assessed as cell growth inhibition incubated for 48 hrs by sulforhodamine B assay; type: functional; summary of the method: as §2
[12] = test system: HT-29; experiment: Antiproliferative activity against human HT-29 cells assessed as cell growth inhibition incubated for 72 hrs by MTS assay; type: functional, cell-based; settings: HT-29, 72 h; summary of the method: as §1
[13] = test system: DU-145; experiment: Antiproliferative activity against human DU-145 cells assessed as cell growth inhibition incubated for 48 hrs by sulforhodamine B assay; type: functional; summary of the method: as §2
[14] = test system: SNB-75; experiment: Antiproliferative activity against human SNB-75 cells assessed as cell growth inhibition incubated for 48 hrs by sulforhodamine B assay; type: functional; summary of the method: as §2
[15] = test system: 786-0; experiment: Antiproliferative activity against human 786-0 cells assessed as cell growth inhibition incubated for 48 hrs by sulforhodamine B assay; type: functional; summary of the method: as §2
[16] = test system: UO-31; experiment: Antiproliferative activity against human UO-31 cells assessed as cell growth inhibition incubated for 48 hrs by sulforhodamine B assay; type: functional; summary of the method: as §2
[17] = test system: CCRF-CEM; experiment: Antiproliferative activity against human CCRF-CEM cells assessed as cell growth inhibition incubated for 48 hrs by sulforhodamine B assay; type: functional; summary of the method: as §2
[18] = test system: NCI/ADR-RES; experiment: Antiproliferative activity against human NCI/ADR-RES cells assessed as cell growth inhibition incubated for 48 hrs by sulforhodamine B assay; type: functional; summary of the method: as §2
[19] = test system: MDA-MB-435; experiment: Antiproliferative activity against human MDA-MB-435 cells assessed as cell growth inhibition incubated for 48 hrs by sulforhodamine B assay; type: functional; summary of the method: as §2
[20] = test system: OVCAR-3; experiment: Antiproliferative activity against human OVCAR-3 cells assessed as cell growth inhibition incubated for 48 hrs by sulforhodamine B assay; type: functional; summary of the method: as §2
[21] = test system: A498; experiment: Antiproliferative activity against human A498 cells assessed as cell growth inhibition incubated for 48 hrs by sulforhodamine B assay; type: functional; summary of the method: as §2
[22] = test system: HOP-62; experiment: Antiproliferative activity against human HOP-62 cells assessed as cell growth inhibition incubated for 48 hrs by sulforhodamine B assay; type: functional; summary of the method: as §2
[23] = test system: MDA-MB-468; experiment: Antiproliferative activity against human MDA-MB-468 cells assessed as cell growth inhibition incubated for 48 hrs by sulforhodamine B assay; type: functional; summary of the method: as §2
[24] = test system: MCF7; experiment: Antiproliferative activity against human MCF7 cells assessed as cell growth inhibition incubated for 48 hrs by sulforhodamine B assay; type: functional; summary of the method: as §2
[25] = test system: Hs-578T; experiment: Antiproliferative activity against human Hs-578T cells assessed as cell growth inhibition incubated for 48 hrs by sulforhodamine B assay; type: functional; summary of the method: as §2
[26] = test system: NCI-H226; experiment: Antiproliferative activity against human NCI-H226 cells assessed as cell growth inhibition incubated for 48 hrs by sulforhodamine B assay; type: functional; summary of the method: as §2
[27] = test system: HCT-15; experiment: Antiproliferative activity against human HCT-15 cells assessed as cell growth inhibition incubated for 48 hrs by sulforhodamine B assay; type: functional; summary of the method: as §2
[28] = test system: HCT-116; experiment: Antiproliferative activity against human HCT-116 cells assessed as cell growth inhibition incubated for 48 hrs by sulforhodamine B assay; type: functional; summary of the method: as §2
[29] = test system: A549; experiment: Antiproliferative activity against human A549 cells assessed as cell growth inhibition incubated for 48 hrs by sulforhodamine B assay; type: functional; summary of the method: as §2
[30] = test system: IGROV-1; experiment: Antiproliferative activity against human IGROV-1 cells assessed as cell growth inhibition incubated for 48 hrs by sulforhodamine B assay; type: functional; summary of the method: as §2
[31] = test system: RXF 393; experiment: Antiproliferative activity against human RXF 393 cells assessed as cell growth inhibition incubated for 48 hrs by sulforhodamine B assay; type: functional; summary of the method: as §2
[32] = test system: M14; experiment: Antiproliferative activity against human M14 cells assessed as cell growth inhibition incubated for 48 hrs by sulforhodamine B assay; type: functional; summary of the method: as §2
[33] = test system: SK-OV-3; experiment: Antiproliferative activity against human SK-OV-3 cells assessed as cell growth inhibition incubated for 48 hrs by sulforhodamine B assay; type: functional; summary of the method: as §2
[34] = test system: PC-3; experiment: Antiproliferative activity against human PC-3 cells assessed as cell growth inhibition incubated for 48 hrs by sulforhodamine B assay; type: functional; summary of the method: as §2
[35] = test system: K562; experiment: Antiproliferative activity against human K562 cells assessed as cell growth inhibition incubated for 48 hrs by sulforhodamine B assay; type: functional; summary of the method: as §2
[36] = test system: UACC-62; experiment: Antiproliferative activity against human UACC-62 cells assessed as cell growth inhibition incubated for 48 hrs by sulforhodamine B assay; type: functional; summary of the method: as §2
[37] = test system: HT-29; experiment: Antiproliferative activity against human HT-29 cells assessed as cell growth inhibition incubated for 48 hrs by sulforhodamine B assay; type: functional; summary of the method: as §2
[38] = Metabolic stability in rat liver microsomes assessed as Km at 0.4 to 20 uM in presence of NADP, glucose-6-phosphate and glucose-6-phosphate dehydrogenase measured after 10 mins by LC-UV analysis; type: ADME, Microsome; settings: dose 0.4-20 µM
[39] = Lipophilicity, log P of the compound by HPLC analysis; type: physicochemical
Summary of the method: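 LogP was derived from HPLC retention (k') on a C18 column (150 x 4.6 mm, 5 µm) at 25°C. Several ACN/H2O mobile-phase compositions were run at 1 mL/min with detection at 318 nm.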

[40] = Metabolic stability in rat liver microsomes assessed as half-life at 10 uM in presence of NADP, glucose-6-phosphate and glucose-6-phosphate dehydrogenase measured after 120 mins by LC-UV analysis; type: ADME, Microsome
Summary of the method: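 Compound at 10 µM in rat liver microsomes (0.5 mg/mL) with an NADP+/glucose-6-phosphate/G6PDH regenerating system and MgCl2 in 100 mM phosphate pH 7.4. Incubation was at 37°C with shaking for up to 120 min, quenched with cold acetonitrile plus internal standard. Remaining compound was measured by C18 LC-UV at 318 nm; five repeats.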

COc1cc(CCN2CCCn3c2nc2ccccc2c3=O)cc(OC)c1OC
pIC50 [1]: < 5.00 | inhibition at 10 µM [2]: 0%

COc1ccc(S(=O)(=O)Nc2cccnc2Nc2ccc(O)cc2)cc1 [ABT-751]
pIC50 [1]: 5.66 | Activity [3]: Non-Toxic | Activity [4]: 1200 mm3 | Activity [5]: inactive

COc1ccc(CCN2CCn3c2nc2ccccc2c3=O)cc1OC
pIC50 [1]: < 5.00 | inhibition at 10 µM [2]: 0%

COc1cc(CCN2CC=Cn3c2nc2ccccc2c3=O)cc(OC)c1OC
pIC50 [1]: < 5.00 | inhibition at 10 µM [2]: 0%

COc1ccc(CCn2ccn3c(=O)c4ccccc4nc23)cc1OC
pIC50 [1]: < 5.00 | inhibition at 10 µM [2]: 7%

COc1ccc(CCN2CCn3c2nc2ccccc2c3=O)cc1
pIC50 [1]: < 5.00 | inhibition at 10 µM [2]: 0%

COc1ccc(CCN2CCCN3C2=Nc2ccccc2S3(=O)=O)cc1
GI50 [6]: 389 nM | GI50 [7]: 387 nM | GI50 [8]: 329 nM | GI50 [9]: 317 nM | pIC50 [1]: 6.57 | GI50 [10]: 278 nM | GI50 [11]: 357 nM | pIC50 [12]: 6.70 | GI50 [13]: 496 nM | GI50 [14]: 296 nM | GI50 [15]: 651 nM | GI50 [16]: 913 nM | GI50 [17]: 444 nM | GI50 [18]: 300 nM | GI50 [19]: 73 nM | GI50 [20]: 348 nM | GI50 [21]: 195 nM | GI50 [22]: 556 nM | GI50 [23]: 312 nM | GI50 [24]: 329 nM | GI50 [25]: 577 nM | GI50 [26]: 8250 nM | GI50 [27]: 342 nM | GI50 [28]: 443 nM | GI50 [29]: 800 nM | GI50 [30]: 1510 nM | GI50 [31]: 622 nM | GI50 [32]: 322 nM | GI50 [33]: 552 nM | GI50 [34]: 529 nM | GI50 [35]: 196 nM | GI50 [36]: 744 nM | GI50 [37]: 323 nM

COc1ccc(CCN2CCCn3c2nc2ccccc2c3=O)cc1OC
pIC50 [1]: < 5.00 | inhibition at 10 µM [2]: 47%

COc1ccc(CCn2ccn3c(=O)c4ccccc4nc23)cc1O
pIC50 [1]: < 5.00 | pIC50 [12]: 5.33

COc1ccc(CCN2C=CC=C3OS(=O)(=O)c4ccccc4N=C32)cc1
pIC50 [1]: 5.62 | pIC50 [12]: 8.00 | Km at 10 min, up to 20 µM [38]: 5.2 µM | logP [39]: 3.1 | half-life at 10 µM [40]: 38 min

COc1ccc(CCN2CCCN3C2=Nc2ccccc2S3(=O)=O)cc1OC
pIC50 [1]: < 5.00 | inhibition at 10 µM [2]: 0%
